For assay [1], the target named is Mu-type opioid receptor (Mus musculus, UniProt P42866). Nature of the assay: Displacement of [3H]DAMGO from mu opioid receptor in mouse whole brain without cerebellum. The gist of the method:
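Competitive binding against [3H]DAMGO as the mu radioligand, on membranes from mouse whole brain with the cerebellum removed. Run in duplicate, with results reported as Ki.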
(Displacement assays read how much labelled ligand stays bound in the presence of the test substance.)

In assay [2] the target is Delta-type opioid receptor (Mus musculus, UniProt P32300). Briefly: Displacement of [3H]DPDPE from delta opioid receptor in mouse whole brain without cerebellum. In outline: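 Competitive binding against [3H]DPDPE as the delta radioligand, on membranes from mouse whole brain with the cerebellum removed. Run in duplicate, with results reported as Ki.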
Sequence of Delta-type opioid receptor (P32300 whole entry, looked up): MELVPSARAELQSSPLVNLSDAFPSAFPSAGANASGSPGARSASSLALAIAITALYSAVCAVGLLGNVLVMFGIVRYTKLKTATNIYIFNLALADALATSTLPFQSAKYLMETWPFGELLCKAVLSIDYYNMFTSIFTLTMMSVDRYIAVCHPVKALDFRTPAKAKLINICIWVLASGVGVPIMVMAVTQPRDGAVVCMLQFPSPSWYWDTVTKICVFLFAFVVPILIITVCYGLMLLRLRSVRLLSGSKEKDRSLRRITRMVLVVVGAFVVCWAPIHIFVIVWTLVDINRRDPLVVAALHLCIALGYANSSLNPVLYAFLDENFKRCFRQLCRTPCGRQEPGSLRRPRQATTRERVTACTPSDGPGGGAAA
The target of assay [3] is Kappa-type opioid receptor (Cavia porcellus, UniProt P41144). Nature of the assay: Displacement of [3H]U69593 from kappa opioid receptor in guinea pig cerebellum. The gist of the method: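 Competitive binding against [3H]U-69,593 as the kappa radioligand, on guinea pig cerebellum membranes. Run in duplicate, with results reported as Ki.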
Sequence of Kappa-type opioid receptor (P41144 whole entry): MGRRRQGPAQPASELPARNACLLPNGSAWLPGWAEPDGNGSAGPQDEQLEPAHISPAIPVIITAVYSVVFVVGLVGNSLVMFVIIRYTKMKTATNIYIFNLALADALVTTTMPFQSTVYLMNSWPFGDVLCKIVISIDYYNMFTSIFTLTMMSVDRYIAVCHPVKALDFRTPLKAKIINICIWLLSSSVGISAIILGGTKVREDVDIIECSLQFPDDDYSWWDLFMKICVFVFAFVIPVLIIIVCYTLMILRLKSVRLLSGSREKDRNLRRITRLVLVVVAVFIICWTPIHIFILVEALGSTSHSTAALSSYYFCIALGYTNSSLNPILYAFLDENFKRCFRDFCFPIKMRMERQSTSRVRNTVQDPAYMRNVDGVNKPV
The nature of assay [4]: Selectivity ratio of Ki for mouse mu opioid receptor to Ki for guinea pig kappa opioid receptor.
Assay [5] is described as follows: Selectivity ratio of Ki for mouse delta opioid receptor to Ki for guinea pig kappa opioid receptor.

Molecules are shown by their SMILES.

Sequence of Mu-type opioid receptor (P42866 whole entry): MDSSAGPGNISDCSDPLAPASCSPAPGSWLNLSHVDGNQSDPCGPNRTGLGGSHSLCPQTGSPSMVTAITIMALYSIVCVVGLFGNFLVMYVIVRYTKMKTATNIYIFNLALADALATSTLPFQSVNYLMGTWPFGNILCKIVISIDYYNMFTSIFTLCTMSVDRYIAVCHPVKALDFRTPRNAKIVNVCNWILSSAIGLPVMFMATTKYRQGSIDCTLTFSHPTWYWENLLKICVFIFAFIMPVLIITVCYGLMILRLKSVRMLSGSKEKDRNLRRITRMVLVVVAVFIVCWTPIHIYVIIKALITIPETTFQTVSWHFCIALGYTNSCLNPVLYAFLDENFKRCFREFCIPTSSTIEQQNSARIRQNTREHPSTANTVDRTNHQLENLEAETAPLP

As to `O=C(NCCc1ccccc1)[C@@H]1CCC23CCN(CC4CC4)CC2(Cc2ccc(O)cc23)C1` (stereo not given in full), the results for the inhibition constant (Ki) in assay [1], in assay [2] and in assay [3] were 54.1 nM, greater than 1000 nM and 169 nM, respectively. In addition, in assay [4], the Ratio Ki stood at 0.32.
In the case of `O=C(NCc1ccccc1)C1=CCC23CCN(CC4CC4)CC2(C1)Cc1ccc(O)cc13` (stereo not given), the values for the inhibition constant (Ki) in assay [1], in assay [2] and in assay [3] were 33.9 nM, 298 nM and 72.7 nM, respectively. In addition, the Ratio Ki in assay [4] was determined as 0.47; in assay [5], 4.1.
Regarding `O=C(NCCc1ccccc1)[C@H]1CCC23CCN(CC4CC4)CC2(Cc2ccc(O)cc23)C1` (stereo not given in full), the inhibition constant (Ki) is 453 nM in assay [1], greater than 1000 nM in assay [2] and 641 nM in assay [3]. The Ratio Ki in assay [4] stood at 0.71.
As for `O=C(NCCc1ccccc1)C1=CCC23CCN(CC4CC4)CC2(C1)Cc1ccc(O)cc13` (stereo not given), the inhibition constant Ki was found to be 35.9 nM in assay [1], 412 nM in assay [2] and 253 nM in assay [3]. In addition, the Ratio Ki in assay [4] turned out to be 0.14; in assay [5], 1.63.
For `O=C(Nc1ccccc1)C1=CCC23CCN(CC4CC4)CC2(C1)Cc1ccc(O)cc13` (stereo not given) the same measures were 12.4 nM, 192 nM, 46.7 nM, 0.27 and 4.11.
With `CN(C(=O)/C=C/c1ccoc1)[C@@H]1CCC23Cc4ccc(O)cc4C2(CCN(CC2CC2)C3)C1` (stereo not given in full), the Ki was determined as 12.2 nM in assay [1], 121 nM in assay [2] and 3.43 nM in assay [3]. In addition, the Ratio Ki in assay [4] was 3.56; in assay [5], 35.3.
`O=C(NCc1ccccc1)[C@H]1CCC23CCN(CC4CC4)CC2(Cc2ccc(O)cc23)C1` (stereo not given in full): the Ki in assay [1] was 112 nM; in assay [2], greater than 1000 nM; in assay [3], greater than 1000 nM.
For `O=C(Nc1ccccc1)[C@@H]1CCC23CCN(CC4CC4)CC2(Cc2ccc(O)cc23)C1` (stereo not given in full), the Ki was 79.7 nM in assay [1], 282 nM in assay [2] and 13.4 nM in assay [3]. Besides, the Ratio Ki is 5.95 in assay [4] and 21 in assay [5].
Take `CN(C(=O)CCc1ccccc1)[C@H]1CCC23Cc4ccc(O)cc4C2(CCN(CC2CC2)C3)C1` (stereo not given in full): the Ki in assay [1] was 1.23 nM; in assay [2] it was 44.3 nM; in assay [3], 7.1 nM. Besides, the results for the Ratio Ki in assay [4] and in assay [5] were 0.17 and 6.24, respectively.
For `CN(C(=O)CCc1ccccc1)[C@@H]1CCC23Cc4ccc(O)cc4C2(CCN(CC2CC2)C3)C1` (stereo not given in full) the same measures were 31.9 nM, 65.2 nM, 16.4 nM, 1.95 and 3.98.
As for `O=C(NCc1ccccc1)[C@@H]1CCC23CCN(CC4CC4)CC2(Cc2ccc(O)cc23)C1` (stereo not given in full), the Ki in assay [1] was 106 nM; in assay [2] it was greater than 1000 nM; in assay [3] it was 19.2 nM. Besides, in assay [4], the Ratio Ki was 5.52.
Regarding `CN(C(=O)/C=C/c1ccoc1)[C@H]1CCC23Cc4ccc(O)cc4C2(CCN(CC2CC2)C3)C1` (stereo not given in full), the Ki was determined as 2.2 nM in assay [1], 35 nM in assay [2] and 0.83 nM in assay [3]. In addition, the Ratio Ki in assay [4] was found to be 2.65; in assay [5], 42.2.
The like results for `O=C(Nc1ccccc1)[C@H]1CCC23CCN(CC4CC4)CC2(Cc2ccc(O)cc23)C1` (stereo not given in full) were, in that order, 80.8 nM, 207 nM, 108 nM, 0.75 and 1.92.

As a reminder, the Ki is a measure of affinity in units of concentration, obtained from inhibition or displacement. High values mean lower affinity, low ones higher affinity.
